ChEMBL document CHEMBL1121696, “Antimicrobial 3-methyleneflavanones” (1981)
Converted amounts (≈) assume the structure as drawn. Each block holds one molecule with its values, some of them ahead of it.

Tests used:
Trichophyton benhamiae [1] = assay: Compound was tested for the antimicrobial activity against Trichophyton mentagrophytes (ATCC 4807); Range is 12.5-25; type: functional, Arthroderma benhamiae
Summary of the method: (§1)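 Spores came from Eugon agar slants grown 1 week at 32 °C, suspended at 10⁶/mL in Eugon broth or saline, and applied by Steers replicator. The lowest inhibitory concentration was read after 48-72 h at 32 °C.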

Aspergillus niger = assay: Antimicrobial activity against Aspergillus niger (ATCC 16404); type: functional; summary of the method: as §1
Candida albicans [2] = assay: Compound was tested for the antimicrobial activity against Candida albicans (ATCC 10231, NRRL Y-477); Range is 50 to >100; type: functional
Summary of the method: (§2)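 Agar dilution MIC. Stocks and twofold serial dilutions in DMF or 50% aqueous DMF were mixed 1:100 into molten Eugon agar, giving final 100, 50, 25, 12.5, 6.2, 3.1 mcg/mL (further dilutions sometimes) and ≤1% DMF. Inocula came from 24 h Eugon agar slants at 32 °C, suspended at 10⁶ cells/mL and applied with a Steers replicator. MIC (lowest concentration inhibiting growth) was read after 24 h at 32 °C.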

Staphylococcus aureus [3] = assay: Antimicrobial activity against Staphylococcus aureus (ATCC 6538, NRRL B2747); Range is <3.1-6.2; type: functional; summary of the method: as §2
Candida albicans [4] = assay: Compound was tested for the antimicrobial activity against Candida albicans (ATCC 10231, NRRL Y-477); Range is 25 to >100; type: functional; summary of the method: as §2
Enterococcus faecalis [5] = assay: Antimicrobial activity against Streptococcus faecalis (ATCC 10541); type: functional; summary of the method: as §2
Trichophyton benhamiae [6] = assay: Compound was tested for the antimicrobial activity against Trichophyton mentagrophytes (ATCC 4807); Range is 6.2-25; type: functional, Arthroderma benhamiae; summary of the method: as §1
Trichophyton benhamiae [7] = assay: Antimicrobial activity against Trichophyton mentagrophytes (ATCC 4807); type: functional, Arthroderma benhamiae; summary of the method: as §1
Trichophyton benhamiae [8] = assay: Compound was tested for the antimicrobial activity against Trichophyton mentagrophytes (ATCC 4807); Range is <3.1-6.2; type: functional, Arthroderma benhamiae; summary of the method: as §1
Candida albicans [9] = assay: Compound was tested for the antimicrobial activity against Candida albicans (ATCC 10231, NRRL Y-477); Range is 12.5-100; type: functional; summary of the method: as §2
Trichophyton benhamiae [10] = assay: Compound was tested for the antimicrobial activity against Trichophyton mentagrophytes (ATCC 4807); Range is <3.1-12.5; type: functional, Arthroderma benhamiae; summary of the method: as §1
Staphylococcus aureus [11] = assay: Compound was tested for the antimicrobial activity against Staphylococcus aureus (ATCC 6538, NRRL B2747); Range is 6.2-12.5; type: functional; summary of the method: as §2
Enterococcus faecalis [12] = assay: Compound was tested for the antimicrobial activity against Streptococcus faecalis (ATCC 10541); Range is 25-50; type: functional; summary of the method: as §2
Candida albicans [13] = assay: Compound was tested for the antimicrobial activity against Candida albicans (ATCC 10231, NRRL Y-477); Range is 50-100; type: functional; summary of the method: as §2
Trichophyton benhamiae [14] = assay: Compound was tested for the antimicrobial activity against Trichophyton mentagrophytes (ATCC 4807); Range is 25-50; type: functional, Arthroderma benhamiae; summary of the method: as §1
Staphylococcus aureus [15] = assay: Antimicrobial activity against Staphylococcus aureus (ATCC 6538, NRRL B2747); type: functional; summary of the method: as §2
Candida albicans [16] = assay: Compound was tested for the antimicrobial activity against Candida albicans (ATCC 10231, NRRL Y-477); Range is 100 to >100; type: functional; summary of the method: as §2
Trichophyton benhamiae [17] = assay: Compound was tested for the antimicrobial activity against Trichophyton mentagrophytes (ATCC 4807); Range is 6.2-12.5; type: functional, Arthroderma benhamiae; summary of the method: as §1
Candida albicans [18] = assay: Antimicrobial activity against Candida albicans (ATCC 10231, NRRL Y-477); type: functional; summary of the method: as §2
Candida albicans [19] = assay: Compound was tested for the antimicrobial activity against Candida albicans (ATCC 10231, NRRL Y-477); Range is 25-50; type: functional; summary of the method: as §2

MIC (Trichophyton benhamiae [1]): 12.5 µg/mL (≈ 44.7 µM)
MIC (Aspergillus niger): 100 µg/mL (≈ 358 µM)
SMILES: C=C1C(=O)c2ccccc2OC1c1ccc(N(C)C)cc1 (stereo not drawn)

MIC (Trichophyton benhamiae [1]): 12.5 µg/mL (≈ 46.9 µM)
MIC (Candida albicans [2]): > 50 µg/mL
SMILES: C=C1C(=O)c2ccccc2OC1c1ccc(OC)cc1 (stereo not drawn)

MIC (Candida albicans [9]): 12.5 µg/mL (≈ 44.4 µM)
MIC (Trichophyton benhamiae [10]): < 3.1 µg/mL
MIC (Staphylococcus aureus [11]): 6.2 µg/mL (≈ 22 µM)
SMILES: CN(C)CC1C(=O)c2ccccc2OC1c1ccccc1 (stereo not drawn)

MIC (Trichophyton benhamiae [6]): 6.2 µg/mL (≈ 20.3 µM)
MIC (Enterococcus faecalis [12]): 25 µg/mL (≈ 81.9 µM)
SMILES: C=C1C(=O)c2ccccc2OC1c1ccc(Cl)cc1Cl (stereo not drawn)

MIC (Trichophyton benhamiae [1]): 12.5 µg/mL (≈ 39.9 µM)
MIC (Candida albicans [16]): > 100 µg/mL
SMILES: C=C1C(=O)c2ccccc2OC1(c1ccccc1)c1ccncc1 (stereo not drawn)

MIC (Trichophyton benhamiae [6]): 6.2 µg/mL (≈ 19.5 µM)
SMILES: C=C1C(=O)c2ccccc2OC1(c1ccccc1)c1cccs1 (stereo not drawn)

MIC (Trichophyton benhamiae [6]): 6.2 µg/mL (≈ 23.7 µM)
SMILES: C=C1C(=O)c2ccccc2OC1c1ccc(C#N)cc1 (stereo not drawn)

MIC (Enterococcus faecalis [5]): 100 µg/mL (≈ 624 µM)
MIC (Trichophyton benhamiae [17]): 6.2 µg/mL (≈ 38.7 µM)
MIC (Staphylococcus aureus [15]): 50 µg/mL (≈ 312 µM)
MIC (Candida albicans [19]): 25 µg/mL (≈ 156 µM)
MIC (Aspergillus niger): 100 µg/mL (≈ 624 µM)
SMILES: C=C1COc2ccccc2C1=O

The next lines start with the molecule.

SMILES: C=C1C(=O)c2ccccc2OC1c1ccc2ccccc2c1 (stereo not drawn)
MIC (Staphylococcus aureus [3]): < 3.1 µg/mL
MIC (Candida albicans [4]): > 25 µg/mL
MIC (Enterococcus faecalis [5]): 50 µg/mL (≈ 175 µM)
MIC (Trichophyton benhamiae [6]): 6.2 µg/mL (≈ 21.7 µM)
MIC (Aspergillus niger): > 100 µg/mL

SMILES: C=C1C(=O)c2cc(C)ccc2OC1c1ccccc1 (stereo not drawn)
MIC (Trichophyton benhamiae [7]): 6.2 µg/mL (≈ 24.8 µM)

SMILES: C=C1C(=O)c2ccccc2OC1c1ccc(C)cc1 (stereo not drawn)
MIC (Trichophyton benhamiae [8]): < 3.1 µg/mL

SMILES: C=C1C(=O)c2ccccc2OC1(C)C
MIC (Enterococcus faecalis [5]): > 100 µg/mL
MIC (Candida albicans [13]): 50 µg/mL (≈ 266 µM)
MIC (Trichophyton benhamiae [14]): 25 µg/mL (≈ 133 µM)
MIC (Staphylococcus aureus [15]): > 100 µg/mL
MIC (Aspergillus niger): > 100 µg/mL

SMILES: C=C1C(=O)c2ccc(OC)cc2OC1c1ccc(Cl)cc1 (stereo not drawn)
MIC (Staphylococcus aureus [3]): < 3.1 µg/mL
MIC (Candida albicans [4]): > 25 µg/mL
MIC (Trichophyton benhamiae [17]): 6.2 µg/mL (≈ 20.6 µM)

SMILES: CN(C)CC1(C)C(=O)c2ccccc2OC1c1ccccc1 (stereo not drawn)
MIC (Trichophyton benhamiae [7]): > 50 µg/mL
MIC (Candida albicans [18]): > 50 µg/mL
MIC (Enterococcus faecalis [5]): > 50 µg/mL
MIC (Staphylococcus aureus [15]): > 50 µg/mL
MIC (Aspergillus niger): > 50 µg/mL
